Measured values as given in ChEMBL document CHEMBL1146375, “Synthetic studies on novel benzimidazolopeptides with antimicrobial, cytotoxic and anthelmintic potential” (2007).
Values after ≈ are worked out from the molar mass of the structure shown.

Tested on: Escherichia coli
Experiment: Antibacterial activity against Escherichia coli NCIM 2065 after 18 hrs by disc diffusion method
Assay type: functional
Conditions: not given
How it was run: (§1)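 Modified Kirby-Bauer disc diffusion. Plates inoculated with spore suspension (about 6 × 10⁴ spores mL^-1). Sterile 6 mm paper discs carried test samples at 10 mg mL^-1; ciprofloxacin disc as reference, DMF disc as negative control. Plates held 18 h at 37 °C. Inhibition zone diameters (mm) averaged over triplicate sets.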
In the case of `Cc1cc2nc(-c3ccc(C(=O)N[C@@H](CCCNC(=N)N[N+](=O)[O-])C(=O)O)cc3)[nH]c2cc1C`, the “inhibition zone (IZ)” value is reported as 19 mm.

Tested on: Candida albicans
Experiment: Antifungal activity against Candida albicans MUCC 29 after 48 hrs by disc diffusion method
Assay type: functional
Conditions: not given
How it was run: (§2)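 Agar well diffusion on plates inoculated with spore suspension in normal saline from cultures on Sabouraud's broth. Wells punched and loaded with test samples or griseofulvin at 10 mg mL^-1, with DMSO as negative control. Incubated 48 h at 37 °C.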
For `Cc1cc2nc(-c3ccc(C(=O)N[C@@H](CCCNC(=N)N[N+](=O)[O-])C(=O)O)cc3)[nH]c2cc1C`, the “inhibition zone (IZ)” value was 17 mm.

Tested on: Escherichia coli
Experiment: Antibacterial activity against Escherichia coli NCIM 2065 after 18 hrs by tube dilution method
Assay type: functional
Conditions: NCIM 2065, 18 h
With `Cc1cc2nc(-c3ccc(C(=O)N[C@@H](CCCNC(=N)N[N+](=O)[O-])C(=O)O)cc3)[nH]c2cc1C` the MIC was 12.5 µg/mL (≈ 26.7 µM).

Tested on: Staphylococcus aureus
Experiment: Antibacterial activity against Staphylococcus aureus NCIM 2079 after 18 hrs by tube dilution method
Assay type: functional
Conditions: NCIM 2079, 18 h
How it was run: (§3)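 Tube dilution MIC. Stock diluted in sterile broth to seven concentrations from 200 to 3.1 […]. Each tube inoculated with one loopful of test bacterium and incubated 18 h at 37 °C. MIC read from presence or absence of growth.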
Molecule `Cc1cc2nc(-c3ccc(C(=O)N[C@@H](CCCNC(=N)N[N+](=O)[O-])C(=O)O)cc3)[nH]c2cc1C` has an MIC of 25 µg/mL (≈ 53.5 µM).

Tested on: Pontoscolex corethrurus
Experiment: Anthelmintic activity against Pontoscolex corethrurus ICARBC 408 assessed as mean death time
Assay type: functional
Conditions: not given
How it was run: (§4)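 Earthworms exposed to test suspensions at 2 mg mL−1, prepared by triturating compound with Tween 80 (0.5%) and distilled water, stirring 30 min, then diluting to 0.2% w/v. Mebendazole suspension was made the same way. Death was confirmed by moving worms into 50 °C warm water and looking for movement. Mean death time (min) taken from triplicate sets.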
For `Cc1cc2nc(-c3ccc(C(=O)N[C@@H](CCCNC(=N)N[N+](=O)[O-])C(=O)O)cc3)[nH]c2cc1C`, the Time was 34.96 min.

Tested on: Microsporum audouinii
Experiment: Antifungal activity against Microsporum audouinii MUCC 545 after 48 hrs by tube dilution method
Assay type: functional
Conditions: not given
How it was run: (§5)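 Tube dilution MIC as for bacteria (seven concentrations, 200–3.1 […]), with DMSO in place of DMF. Tubes inoculated with fungal culture and incubated 48 h at 37 °C. MIC read from presence or absence of growth.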
In the case of `Cc1cc2nc(-c3ccc(C(=O)N[C@@H](CCCNC(=N)N[N+](=O)[O-])C(=O)O)cc3)[nH]c2cc1C`, the MIC is reported as 12.5 µg/mL (≈ 26.7 µM).

Tested on: Staphylococcus aureus
Experiment: Antibacterial activity against Staphylococcus aureus NCIM 2079 after 18 hrs by disc diffusion method
Assay type: functional
Conditions: not given
How it was run: as §1
In the case of `Cc1cc2nc(-c3ccc(C(=O)N[C@@H](CCCNC(=N)N[N+](=O)[O-])C(=O)O)cc3)[nH]c2cc1C`, the “inhibition zone (IZ)” value is reported as 11 mm.

Tested on: Trichophyton benhamiae
Experiment: Antifungal activity against Trichophyton mentagrophytes MUCC 665 after 48 hrs by tube dilution method
Assay type: functional, Arthroderma benhamiae
Conditions: not given
How it was run: as §5
Molecule `Cc1cc2nc(-c3ccc(C(=O)N[C@@H](CCCNC(=N)N[N+](=O)[O-])C(=O)O)cc3)[nH]c2cc1C` has an MIC of 12.5 µg/mL (≈ 26.7 µM).

Tested on: Pontoscolex corethrurus
Experiment: Anthelmintic activity against Pontoscolex corethrurus ICARBC 408 assessed as mean paralyzing time
Assay type: functional
Conditions: not given
How it was run: (§6)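 Earthworms exposed to test suspensions at 2 mg mL^-1 (0.2% w/v), made by triturating compound with Tween 80 (0.5%) and distilled water, then mechanically stirred 30 min. Mebendazole suspension prepared alike as reference. Paralysis and death times recorded; death confirmed by no movement in 50 °C water. Means from triplicate sets.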
With `Cc1cc2nc(-c3ccc(C(=O)N[C@@H](CCCNC(=N)N[N+](=O)[O-])C(=O)O)cc3)[nH]c2cc1C` the Time was 21.51 min.

Tested on: Trichophyton benhamiae
Experiment: Antifungal activity against Trichophyton mentagrophytes MUCC 665 after 48 hrs by disc diffusion method
Assay type: functional, Arthroderma benhamiae
Conditions: not given
How it was run: as §2
For `Cc1cc2nc(-c3ccc(C(=O)N[C@@H](CCCNC(=N)N[N+](=O)[O-])C(=O)O)cc3)[nH]c2cc1C`, the “inhibition zone (IZ)” value was 14 mm.

Tested on: not listed separately
Experiment: Anthelmintic activity against Megascoplex konkanensis ICARBC 211 assessed as mean paralyzing time
Assay type: functional
Conditions: not given
How it was run: as §6
For `Cc1cc2nc(-c3ccc(C(=O)N[C@@H](CCCNC(=N)N[N+](=O)[O-])C(=O)O)cc3)[nH]c2cc1C`, the TIME was 0.302 h.

Tested on: Eudrilus
Experiment: Anthelmintic activity against Eudrilus sp. assessed as mean paralyzing time
Assay type: functional
Conditions: not given
How it was run: as §6
Molecule `Cc1cc2nc(-c3ccc(C(=O)N[C@@H](CCCNC(=N)N[N+](=O)[O-])C(=O)O)cc3)[nH]c2cc1C` has a Time of 18.38 min.

Tested on: Pseudomonas aeruginosa
Experiment: Antibacterial activity against Pseudomonas aeruginosa NCIM 2034 after 18 hrs by tube dilution method
Assay type: functional
Conditions: NCIM 2034, 18 h
How it was run: as §3
`Cc1cc2nc(-c3ccc(C(=O)N[C@@H](CCCNC(=N)N[N+](=O)[O-])C(=O)O)cc3)[nH]c2cc1C` gave an MIC of 6 µg/mL (≈ 12.8 µM).

Tested on: Aspergillus niger
Experiment: Antifungal activity against Aspergillus niger MUCC 177 after 48 hrs by disc diffusion method
Assay type: functional
Conditions: not given
How it was run: as §2
With `Cc1cc2nc(-c3ccc(C(=O)N[C@@H](CCCNC(=N)N[N+](=O)[O-])C(=O)O)cc3)[nH]c2cc1C` the “inhibition zone (IZ)” value was 16 mm.

Tested on: not listed separately
Experiment: Anthelmintic activity against Megascoplex konkanensis ICARBC 211 assessed as mean death time
Assay type: functional
Conditions: not given
How it was run: as §6
`Cc1cc2nc(-c3ccc(C(=O)N[C@@H](CCCNC(=N)N[N+](=O)[O-])C(=O)O)cc3)[nH]c2cc1C` gave a TIME of 0.438 h.

Tested on: Microsporum audouinii
Experiment: Antifungal activity against Microsporum audouinii MUCC 545 after 48 hrs by disc diffusion method
Assay type: functional
Conditions: not given
How it was run: as §2
For `Cc1cc2nc(-c3ccc(C(=O)N[C@@H](CCCNC(=N)N[N+](=O)[O-])C(=O)O)cc3)[nH]c2cc1C`, the “inhibition zone (IZ)” value was 10 mm.

Tested on: Candida albicans
Experiment: Antifungal activity against Candida albicans MUCC 29 after 48 hrs by tube dilution method
Assay type: functional
Conditions: not given
How it was run: as §5
Molecule `Cc1cc2nc(-c3ccc(C(=O)N[C@@H](CCCNC(=N)N[N+](=O)[O-])C(=O)O)cc3)[nH]c2cc1C` has an MIC of 12.5 µg/mL (≈ 26.7 µM).

Tested on: Eudrilus
Experiment: Anthelmintic activity against Eudrilus sp. assessed as mean death time
Assay type: functional
Conditions: not given
How it was run: as §4
In the case of `Cc1cc2nc(-c3ccc(C(=O)N[C@@H](CCCNC(=N)N[N+](=O)[O-])C(=O)O)cc3)[nH]c2cc1C`, the Time is reported as 38.12 min.

Tested on: Pseudomonas aeruginosa
Experiment: Antibacterial activity against Pseudomonas aeruginosa NCIM 2034 after 18 hrs by disc diffusion method
Assay type: functional
Conditions: not given
How it was run: as §1
For `Cc1cc2nc(-c3ccc(C(=O)N[C@@H](CCCNC(=N)N[N+](=O)[O-])C(=O)O)cc3)[nH]c2cc1C`, the “inhibition zone (IZ)” value was 25 mm.

Tested on: Bacillus subtilis
Experiment: Antibacterial activity against Bacillus subtilis NCIM 2063 after 18 hrs by tube dilution method
Assay type: functional
Conditions: NCIM 2063, 18 h
How it was run: as §3
Molecule `Cc1cc2nc(-c3ccc(C(=O)N[C@@H](CCCNC(=N)N[N+](=O)[O-])C(=O)O)cc3)[nH]c2cc1C` has an MIC of 12.5 µg/mL (≈ 26.7 µM).

Tested on: Bacillus subtilis
Experiment: Antibacterial activity against Bacillus subtilis NCIM 2063 after 18 hrs by disc diffusion method
Assay type: functional
Conditions: not given
How it was run: as §1
With `Cc1cc2nc(-c3ccc(C(=O)N[C@@H](CCCNC(=N)N[N+](=O)[O-])C(=O)O)cc3)[nH]c2cc1C` the “inhibition zone (IZ)” value was 15 mm.
